Source: PubChem BioAssay
CSC inhib: blocks cancer stem cells; cancer stem cell-like cells viability, luminescence; inhibition, % at 7.5 µM; hit rate 1.1% among 300,000; in the data active means inhibition above about 75%; inconclusive means no clear call, values can overlap the other calls; tested in HMLE shEcad cells
CHOP inh: CHOP inhibition in unfolded protein response | CHO-K1 CHOP-promoter luciferase, tunicamycin-induced, 15-18 h | inhibition, % at 10 µM | hit rate 3.8% among 220,000 | AID 2732;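 active means compounds that reduced the stress-induced luciferase reporter signal by more than about 70% of percent inhibition, limit read from the data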;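 further: 0% = tunicamycin plus vehicle and 100% = wells without tunicamycin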
Beta cell apopt: blocks beta cell apoptosis. INS-1E cytokine-induced death, ATP luminescence, 48 h; percent of positive-control rescue, neutral wells zero. protection from apoptosis, % (test concentration not listed). hit rate 0.8% among 300,000. AID 435005;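 active means Every replicate reaches about 75%, or at least half do and their mean reaches it too, limit read from the data; inconclusive means At least half of replicates reach the limit but their mean does not; inactive means Under half of replicates reach the limit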;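 further: 0% = cytokine-treated negative control wells and 100% = positive control rescue; higher means more ATP so stronger rescue from cytokine killing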
PREPL inh: human PREPL enzyme inhibition; hit rate 0.68% among 320,000; recombinant PREPL, fluorescence polarization activity-based probe; inhibition, % at 5.96 µM; in the data active means inhibition above about 43%;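 further: 0% = enzyme with DMSO and 100% = wells lacking enzyme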
T cruzi repl: blocks replication of Trypanosoma cruzi. inhibition, % (no concentration beside the values). hit rate 1.4% among 300,000. AID 1885. T. cruzi beta-gal in NIH3T3, luminescence, 90 h;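 active means mean inhibition across valid replicates above about 55%, limit read from the data; inconclusive means mean below that limit but half or more replicates reach it; inactive means mean below it, under half of replicates reach it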;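 further: signal also drops with host cell toxicity which is not excluded here; 0% = plate median of DMSO wells and 100% = zero luminescence signal; higher percent means less beta-gal luminescence so fewer parasites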
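Incubation – ≥90 h infection period, 3 h prior cell attachment · System – NIH/3T3 fibroblasts plus reporter T. cruzi · Doses – compound pinned at 50 nL/well, DMSO · Read-out basis – percent inhibition of parasite-derived β-gal signal · Signal – luminescent β-galactosidase signal after 60 min lysis · Also added – 5000 T. cruzi trypomastigotes/well · Medium – Low-serum DMEM with 2% FBS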
NR3A LBD binder: modulators (binders) of human NR3A ligand-binding domain | NR3A LBD differential scanning fluorimetry, Tm shift; 0% = protein alone, 100% = glycine-bound protein | Tm shift relative to glycine control, % at 25 µM | hit rate 2.5% among 340,000;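 active means melting temperature shift of at least 10% of the positive control shift, at one fixed dose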
The depositor's hits bear a star; ? = inconclusive; . = not tested or not shown. Hits are enriched below; roughly 6.7% of the tested compounds scored in any of these assays.

SMILES | CSC inhib | CHOP inh | Beta cell apopt | PREPL inh | T cruzi repl | NR3A LBD binder
CCc1nnc(NC(=O)CCNC(=O)c2ccco2)s1 | -6.5 | . | -1.8 | -1.5 | -1.6 | -3.3
Oc1cc(O)cc(-c2cc3ccc(O)cc3o2)c1 | -10.7 | . | -4.5 | 7.6 | -7.5 | 16.1*
Cc1cccc(OCC(=O)Nc2cc(S(=O)(=O)N3CCCCC3)ccc2N2CCN(C)CC2)c1 | 0.8 | 26.7 | 2.1 | 24.6 | 50.3 | 0.2
O=C(NCc1cccs1)c1cc2c(s1)CS(=O)(=O)C2 | 3.2 | 8.8 | -2.3 | 17.7 | -14.2 | 15.3*
Cc1ccc(OC/C(O)=C(\C#N)c2nc3ccccc3s2)cc1 | 77.8* | -1.1 | 10.7 | 2.6 | -34.7 | 5.7
O=C1NN=C(c2ccccc2)C1Cc1ccccc1 (stereo unspecified) | . | . | . | . | . | 1.3
Cc1ccc(NC(CNS(=O)(=O)c2ccc(Cl)cc2)c2ccccc2)cc1 (stereo unspecified) | -1.0 | 103.8* | 8.9 | 4.1 | 37.4 | 11.3*
Cc1ncc(CN2CCCC(CCC(=O)NCc3ccc(F)c(F)c3)C2)s1 (stereo unspecified) | -0.6 | 2.8 | -5.2 | 4.0 | 61.3* | -1.1
Cc1ccc2nc(/C(C#N)=C/c3ccc(O)c(O)c3)[nH]c2c1 | 40.0 | . | 1.8 | 32.9 | -21.6 | 18.9*
CS(=O)(=O)Nc1nnc(Cc2ccccc2)s1 | -5.3 | 1.3 | -5.9 | -2.7 | -2.7 | 11.0*
C[C@H](CO)N1C[C@H](C)[C@@H](CN(C)S(=O)(=O)c2cn(C)cn2)Oc2c(NC(=O)Nc3ccc(C(F)(F)F)cc3)cccc2C1=O | . | . | -1.6 | 22.9 | . | -5.2
COc1cc2c(cc1NC(=O)c1cc(-c3ccncc3)nc3ccccc13)oc1ccccc12 | 42.5 | 84.7* | 0.0 | 5.6 | 48.9 | -21.9
O=C(/C=C/c1ccc(-c2ccccc2)cc1)NCc1cccnc1 | 14.1 | . | 98.1* | -5.4 | 35.7 | 0.3
CSc1ccccc1NC(=O)Nc1ccccc1Cl | 3.1 | 12.6 | 3.5 | -8.8 | ? | -1.3
COc1ccc(-c2ncc(CN3CCN(CCC(C)C)C(CCO)C3)cn2)cc1 (stereo unspecified) | -4.4 | -15.4 | 1.2 | 7.9 | 61.3* | -1.3
CCN(CC)S(=O)(=O)c1cc([N+](=O)[O-])ccc1N=Nc1c(O)[nH]c2ccccc12 | 1.2 | 75.2* | -3.8 | 5.2 | 0.0 | 17.9*
Cc1cccc(COc2ccc(/C=N/NC(=O)c3nnn(-c4nonc4N)c3COc3ccc(F)cc3)cc2)c1 | 11.1 | 29.0 | 7.8 | -16.2 | 13.1 | 25.2*
Cc1ccc(-n2c(C)nnc2SCC(=O)NC2CCCC2)cc1 | -6.6 | . | 5.6 | 6.2 | 1.2 | -1.7
O=C(Nc1ccc(Cl)cc1)c1nc[nH]c1C(=O)NCc1ccccc1 | 20.6 | . | 1.7 | -14.4 | . | 24.4*
COc1ccc(Oc2ccc3c(C(F)(F)F)cc(C(F)(F)F)nc3n2)cc1 | 1.6 | 52.1 | 7.8 | 14.9 | 27.2 | -4.0
O=C(Cc1ccc(S(=O)(=O)N2CCOCC2)s1)Nc1cc(C(F)(F)F)cc(C(F)(F)F)c1 | 68.9 | . | -11.6 | 10.4 | . | 17.3*
Cc1ccccc1-n1cnc2c(sc3nc(N4CCOCC4)c4c(c32)CCCC4)c1=O | 27.7 | 24.0 | 4.4 | 9.7 | 71.3* | -0.2
CCOCCn1c(CN(Cc2ccccc2)Cc2ccccc2)nc2c1c(=O)n(C)c(=O)n2C | 18.2 | 80.2* | 5.6 | 7.2 | 39.3 | -2.5
CCOC(=O)COc1ccc2ccccc2c1/C=C/[N+](=O)[O-] | -7.7 | 109.4* | 106.1* | 4.3 | 10.9 | -2.4
O=C(CSc1ccccc1)N1CCCC(N2CCN(c3cccc(Cl)c3)CC2)C1 (stereo unspecified) | 15.1 | . | -0.1 | -1.1 | 16.5 | .
CCC(c1nnnn1Cc1ccco1)N1CCN(c2cc(Cl)ccc2C)CC1 (stereo unspecified) | 94.3* | 68.7 | 0.7 | 28.1 | 26.7 | 5.5
O=C1NC[C@H](Cc2ccccc2)N(C[C@H]2CCCN2C[C@H](Cc2ccccc2)N2C[C@H](Cc3ccccc3)N(CCc3ccccc3)C(=O)C2=O)C1=O | . | . | . | . | . | -6.7
CCCCCCCCCCC[C@@H](C[C@@H]1OC(=O)[C@H]1CCCCCC)OC(=O)[C@H](CC(C)C)NC=O | 102.4* | -0.6 | 3.8 | 7.1 | 5.1 | -5.2
